In brackets after ≈: the same amount, converted by molar mass. Activity calls are given as the source filed them. No cut-off for these calls is given here.
What was measured:
Type in all cases: functional
Staphylococcus aureus [1] = experiment: Antimicrobial activity against Staphylococcus aureus 2079 at 35 degC after 18 to 24 hrs by NCCLS method based antimicrobial assay; settings: for MBC: read-out: MBC99.9
Bacillus subtilis [2] = experiment: Antimicrobial activity against Bacillus subtilis 2250 at 35 degC after 18 to 24 hrs by NCCLS method based antimicrobial assay; settings: for MBC: read-out: MBC99.9
Escherichia coli [3] = experiment: Antimicrobial activity against Escherichia coli 2109 at 35 degC after 18 to 24 hrs by NCCLS method based antimicrobial assay; settings: for MBC: read-out: MBC99.9
Candida albicans [4] = experiment: Antimicrobial activity against Candida albicans 3471 at 128 ug/disc at 37 degC after 24 to 72 hrs by agar-well diffusion assay; settings: for zone of inhibition at 128 µg/disc: read-out: DIZ
How it was run: (§1)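 Potato dextrose agar base plates overlaid with seeded agar cooled to 40 °C and inoculated with spores from 10-day cultures, final 1 × 10⁶ spores/mL. Compounds dissolved in DMSO at 128 µg/mL and applied on 6 mm filter-paper discs placed on chilled seeded medium. Nystatin positive control, DMSO negative control. Incubation 24–72 h at 37 °C. Inhibition zone diameter read by vernier caliper.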

Escherichia coli [5] = experiment: Antimicrobial activity against Escherichia coli 2109 at 128 ug/disc at 35 degC after 24 hrs by agar-well diffusion assay; settings: for zone of inhibition at 128 µg/disc: Escherichia coli, 2109, 24 h, read-out: DIZ
How it was run: (§2)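 Agar-well diffusion: 24 h bacterial cultures adjusted to 0.5 McFarland (1.5 × 10⁸ CFU/mL) and mixed into molten Mueller-Hinton agar before pouring. 6 mm wells punched and each filled with 50 µL of compound stock or control. Plates incubated 35 °C for 24 h. Zone of growth inhibition diameter measured with vernier caliper.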

Aspergillus niger [6] = experiment: Antimicrobial activity against Aspergillus niger 545 at 128 ug/disc at 37 degC after 24 to 72 hrs by agar-well diffusion assay; settings: in the assay text read “disc diffusion assay” for “agar-well diffusion assay”; how it was run: as §1
Pseudomonas aeruginosa [7] = experiment: Antimicrobial activity against Pseudomonas aeruginosa 2036 at 35 degC after 18 to 24 hrs by NCCLS method based antimicrobial assay; settings: for MBC: read-out: MBC99.9
Staphylococcus aureus [8] = experiment: Antimicrobial activity against Staphylococcus aureus 2079 at 128 ug/disc at 35 degC after 24 hrs by agar-well diffusion assay; settings: for zone of inhibition at 128 µg/disc: Staphylococcus aureus, 2079, 24 h, read-out: DIZ; how it was run: as §2
Aspergillus niger [9] = experiment: Antimicrobial activity against Aspergillus niger 545 at 35 degC after 48 hrs by CLSI method based antimicrobial assay
How it was run: (§3)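 Broth microdilution following CLSI guidelines over 256 to 1 µg/mL. MIC90 is the lowest concentration completely inhibiting growth. For MFC, 0.1 mL from each tube spread on agar and CFU counted after 48 h at 35 °C; MFC is lowest concentration killing 99.9% of inoculum. MFC/MIC ratio calculated: […], ≤4 as fungicidal.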

Bacillus subtilis [10] = experiment: Antimicrobial activity against Bacillus subtilis 2250 at 128 ug/disc at 35 degC after 24 hrs by agar-well diffusion assay; settings: for zone of inhibition at 128 µg/disc: Bacillus subtilis, 2250, 24 h, read-out: DIZ; how it was run: as §2
Pseudomonas aeruginosa [11] = experiment: Antimicrobial activity against Pseudomonas aeruginosa 2036 at 128 ug/disc at 35 degC after 24 hrs by agar-well diffusion assay; settings: for zone of inhibition at 128 µg/disc: Pseudomonas aeruginosa, 2036, 24 h, read-out: DIZ; how it was run: as §2
Candida albicans [12] = experiment: Antimicrobial activity against Candida albicans 3471 at 35 degC after 48 hrs by CLSI method based antimicrobial assay; settings: for MFC: read-out: MFC99.9; how it was run: as §3
Candida albicans [13] = experiment: Ratio of MFC99.9 to MIC90 for Candida albicans 3471 at 35 degC after 48 hrs by CLSI method based antimicrobial assay; how it was run: as §3

SMILES	MBC99.9 (Staphylococcus aureus [1])	MIC (Staphylococcus aureus [1])	MBC99.9 (Bacillus subtilis [2])	MIC (Bacillus subtilis [2])	MIC (Escherichia coli [3])	MBC (Escherichia coli [3]) [µg/mL]	zone of inhibition at 128 µg/disc (Escherichia coli [5]) [mm]	diameter of the inhibition zone (DIZ) (Aspergillus niger [6])	MIC (Pseudomonas aeruginosa [7])	diameter of the inhibition zone (DIZ) (Staphylococcus aureus [8])	MFC99.9 (Aspergillus niger [9])	MIC (Aspergillus niger [9])	diameter of the inhibition zone (DIZ) (Bacillus subtilis [10])	MBC99.9 (Escherichia coli [3])	zone of inhibition at 128 µg/disc (Candida albicans [4]) [mm]	MBC99.9 (Pseudomonas aeruginosa [7])	Ratio (Candida albicans [13])	diameter of the inhibition zone (DIZ) (Pseudomonas aeruginosa [11])	MIC (Candida albicans [12]; Candida albicans, 3471, 48 h) [µg/mL]	MFC (Candida albicans [12]; Candida albicans, 3471, 48 h) [µg/mL]	other results
O=[N+]([O-])c1ccc(/C(Cn2nnc3ccccc32)=N\Nc2nc(-c3ccc(Cl)cc3)cs2)cc1	inactive	inactive	inactive	inactive	64 µg/mL (≈ 131 µM)	128 (≈ 261 µM)	18.7	inactive	64 µg/mL (≈ 131 µM)	inactive	inactive	inactive	inactive								diameter of the inhibition zone (DIZ) (Candida albicans [4]): inactive; MBC (Pseudomonas aeruginosa [7]): 128 µg/mL (≈ 261 µM); zone of inhibition at 128 µg/disc (Pseudomonas aeruginosa [11]): 16.7 mm; MFC99.9 (Candida albicans [12]): inactive; MIC (Candida albicans [12]): inactive
O=[N+]([O-])c1ccc(-c2csc(N/N=C(/Cn3nnc4ccccc43)c3ccc(Br)cc3)n2)cc1	inactive	inactive	inactive	inactive	inactive			inactive	128 µg/mL (≈ 240 µM)	inactive	inactive	inactive	inactive	inactive							diameter of the inhibition zone (DIZ) (Candida albicans [4]): inactive; diameter of the inhibition zone (DIZ) (Escherichia coli [5]): inactive; MBC (Pseudomonas aeruginosa [7]): 256 µg/mL (≈ 479 µM); zone of inhibition at 128 µg/disc (Pseudomonas aeruginosa [11]): 13.2 mm; MFC99.9 (Candida albicans [12]): inactive; MIC (Candida albicans [12]): inactive
Brc1ccc(/C(Cn2nnc3ccccc32)=N\Nc2nc(-c3ccc(Br)cc3)cs2)cc1		32 µg/mL (≈ 56.3 µM)		128 µg/mL (≈ 225 µM)	inactive			inactive	inactive		inactive	inactive		inactive	18.1	inactive	2	inactive	32 (≈ 56.3 µM)	64 (≈ 113 µM)	MBC (Staphylococcus aureus [1]): 64 µg/mL (≈ 113 µM); MBC (Bacillus subtilis [2]): 256 µg/mL (≈ 450 µM); diameter of the inhibition zone (DIZ) (Escherichia coli [5]): inactive; zone of inhibition at 128 µg/disc (Staphylococcus aureus [8]): 23.4 mm; zone of inhibition at 128 µg/disc (Bacillus subtilis [10]): 17.2 mm
O=[N+]([O-])c1ccc(/C(Cn2nnc3ccccc32)=N\Nc2nc(-c3ccc([N+](=O)[O-])cc3)cs2)cc1	inactive	inactive	inactive	inactive	128 µg/mL (≈ 256 µM)	256 (≈ 511 µM)	17.5	inactive	inactive	inactive	inactive	inactive	inactive		14.3	inactive	2	inactive	64 (≈ 128 µM)	128 (≈ 256 µM)	
FC(F)(F)c1cc(-c2csc(N/N=C(/Cn3nnc4ccccc43)c3ccc(Cl)cc3)n2)cc(C(F)(F)F)c1	inactive	inactive	inactive	inactive	32 µg/mL (≈ 55.1 µM)	64 (≈ 110 µM)	21.1	inactive	inactive	inactive	inactive		inactive		13.7	inactive	2	inactive	64 (≈ 110 µM)	128 (≈ 220 µM)	
O=[N+]([O-])c1ccc(/C(Cn2nnc3ccccc32)=N\Nc2nc(-c3ccc(Br)cc3)cs2)cc1		64 µg/mL (≈ 120 µM)		128 µg/mL (≈ 240 µM)	inactive			inactive	inactive		inactive	inactive		inactive	17.3	inactive	2	inactive	32 (≈ 59.9 µM)	64 (≈ 120 µM)	MBC (Staphylococcus aureus [1]): 128 µg/mL (≈ 240 µM); MBC (Bacillus subtilis [2]): 256 µg/mL (≈ 479 µM); zone of inhibition at 128 µg/disc (Staphylococcus aureus [8]): 22.6 mm; zone of inhibition at 128 µg/disc (Bacillus subtilis [10]): 15.3 mm
O=C(N[C@H](CO)[C@H](O)c1ccc([N+](=O)[O-])cc1)C(Cl)Cl [CHLORAMPHENICOL]						32 (≈ 99 µM)	27.6														MBC (Staphylococcus aureus [1]): 32 µg/mL (≈ 99 µM); MBC (Bacillus subtilis [2]): 32 µg/mL (≈ 99 µM); MBC (Pseudomonas aeruginosa [7]): 32 µg/mL (≈ 99 µM); zone of inhibition at 128 µg/disc (Staphylococcus aureus [8]): 31.4 mm; zone of inhibition at 128 µg/disc (Bacillus subtilis [10]): 29.2 mm; zone of inhibition at 128 µg/disc (Pseudomonas aeruginosa [11]): 23.9 mm
FC(F)(F)c1cc(/C(Cn2nnc3ccccc32)=N\Nc2nc(-c3ccc(Br)cc3)cs2)cc(C(F)(F)F)c1	inactive	inactive	inactive	inactive	inactive			inactive	64 µg/mL (≈ 102 µM)	inactive	inactive	inactive	inactive	inactive							diameter of the inhibition zone (DIZ) (Candida albicans [4]): inactive; MBC (Pseudomonas aeruginosa [7]): 128 µg/mL (≈ 205 µM); zone of inhibition at 128 µg/disc (Pseudomonas aeruginosa [11]): 15.6 mm; MFC99.9 (Candida albicans [12]): inactive; MIC (Candida albicans [12]): inactive
Fc1ccc(/C(Cn2nnc3ccccc32)=N\Nc2nc(-c3ccc(Br)cc3)cs2)cc1		64 µg/mL (≈ 126 µM)		64 µg/mL (≈ 126 µM)	inactive			inactive	inactive		inactive	inactive		inactive	14.7	inactive	2	inactive	128 (≈ 252 µM)	256 (≈ 505 µM)	MBC (Staphylococcus aureus [1]): 128 µg/mL (≈ 252 µM); MBC (Bacillus subtilis [2]): 128 µg/mL (≈ 252 µM); diameter of the inhibition zone (DIZ) (Escherichia coli [5]): inactive; zone of inhibition at 128 µg/disc (Staphylococcus aureus [8]): 20.9 mm; zone of inhibition at 128 µg/disc (Bacillus subtilis [10]): 22.8 mm
FC(F)(F)c1cc(-c2csc(N/N=C(/Cn3nnc4ccccc43)c3ccc(Br)cc3)n2)cc(C(F)(F)F)c1		64 µg/mL (≈ 102 µM)		64 µg/mL (≈ 102 µM)	inactive			inactive	inactive		inactive	inactive		inactive		inactive		inactive			MBC (Staphylococcus aureus [1]): 64 µg/mL (≈ 102 µM); MBC (Bacillus subtilis [2]): 128 µg/mL (≈ 205 µM); diameter of the inhibition zone (DIZ) (Candida albicans [4]): inactive; diameter of the inhibition zone (DIZ) (Escherichia coli [5]): inactive; zone of inhibition at 128 µg/disc (Staphylococcus aureus [8]): 22.1 mm; zone of inhibition at 128 µg/disc (Bacillus subtilis [10]): 20.3 mm; MFC99.9 (Candida albicans [12]): inactive; MIC (Candida albicans [12]): inactive
O=[N+]([O-])c1ccc(-c2csc(N/N=C(/Cn3nnc4ccccc43)c3cc(C(F)(F)F)cc(C(F)(F)F)c3)n2)cc1	inactive	inactive	inactive	inactive	128 µg/mL (≈ 216 µM)	256 (≈ 433 µM)	13.1	inactive	inactive	inactive	inactive	inactive	inactive			inactive		inactive			diameter of the inhibition zone (DIZ) (Candida albicans [4]): inactive; MFC99.9 (Candida albicans [12]): inactive; MIC (Candida albicans [12]): inactive
FC(F)(F)c1cc(/C(Cn2nnc3ccccc32)=N\Nc2nc(-c3cc(C(F)(F)F)cc(C(F)(F)F)c3)cs2)cc(C(F)(F)F)c1	inactive	inactive	inactive	inactive	128 µg/mL (≈ 188 µM)	256 (≈ 375 µM)	16.4	inactive	inactive	inactive	inactive	inactive	inactive		11.7	inactive	2	inactive	128 (≈ 188 µM)	256 (≈ 375 µM)	
